Measurements published in ChEMBL document CHEMBL1140765, “Synthesis and biological evaluation of 2-trifluoromethyl/sulfonamido-5,6-diaryl substituted imidazo[2,1-b]-1,3,4-thiadiazoles: a novel class of cyclooxygenase-2 inhibitors” (Bioorg Med Chem, 2008).
pIC50: −log10 of the molar value.

Experiments:
Rattus norvegicus [1] = assay: Antiinflammatory activity in Albino rat assessed as reduction of carrageenan-induced paw edema volume at 10 mg/kg, po after 2 hrs; type: functional; design: scale not given: the % may be the effect or the level left
How it was run: (§1)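 Male albino rats, six per group, were dosed orally. One hour later they received a subplantar injection of 0.05 mL of 1% carrageenan in 0.9% sterile solution into the left hind paw. Paw volume was read by digital plethysmometer at 0, 2 and 4 h. Percent reduction was calculated as (1 − treated/vehicle control edema volume) × 100, and values are given as mean ± SE.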

Rattus norvegicus [2] = assay: Antiinflammatory activity in Albino rat assessed as reduction of carrageenan-induced paw edema volume at 10 mg/kg, po after 4 hrs; type: functional; design: scale not given: the % may be the effect or the level left; how it was run: as §1
[3] = target: T1, Prostaglandin G/H synthase 1 (Ovis aries) (UniProt P05979); assay: Inhibition of ovine COX1 at 10 uM
T1 sequence (whole entry): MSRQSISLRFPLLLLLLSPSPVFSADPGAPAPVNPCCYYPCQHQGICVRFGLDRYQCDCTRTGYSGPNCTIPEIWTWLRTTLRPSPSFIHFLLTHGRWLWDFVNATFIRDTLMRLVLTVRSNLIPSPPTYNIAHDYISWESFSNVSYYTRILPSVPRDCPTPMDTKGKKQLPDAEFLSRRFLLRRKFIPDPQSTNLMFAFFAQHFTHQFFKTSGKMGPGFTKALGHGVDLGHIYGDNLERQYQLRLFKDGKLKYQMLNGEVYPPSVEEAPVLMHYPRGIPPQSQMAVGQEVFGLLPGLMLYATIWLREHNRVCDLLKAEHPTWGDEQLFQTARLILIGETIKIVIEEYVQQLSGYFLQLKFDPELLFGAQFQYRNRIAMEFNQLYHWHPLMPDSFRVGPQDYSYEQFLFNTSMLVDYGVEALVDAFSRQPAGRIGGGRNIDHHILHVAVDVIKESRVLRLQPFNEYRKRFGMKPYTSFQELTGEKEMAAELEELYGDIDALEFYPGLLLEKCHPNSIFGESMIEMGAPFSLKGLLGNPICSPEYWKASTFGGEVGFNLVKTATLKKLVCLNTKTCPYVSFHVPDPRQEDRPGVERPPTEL
How it was run: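 Ovine COX-1 activity was measured with a colorimetric inhibitor assay kit that reads the enzyme's peroxidase component. Oxidized TMPD was monitored at 590 nm during reduction of PGG2 to PGH2. Runs were done in duplicate.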

[4] = target: T2, Prostaglandin G/H synthase 1 (Ovis aries, UniProt P05979); assay: Inhibition of ovine COX1
T2 sequence (P05979 whole entry): T1 sequence (whole entry)
How it was run: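 Ovine enzyme, colorimetric kit assay read through the peroxidase component: oxidised TMPD appearing during PGG2 to PGH2 reduction monitored at 590 nm; values reported as IC50 in µM, duplicate experiments.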

Cc1ccc(-c2cc(C(F)(F)F)nn2-c2ccc(S(N)(=O)=O)cc2)cc1 [CELECOXIB]
Activity (Rattus norvegicus [1]): 48.31% | Activity (Rattus norvegicus [2]): 64.83%

COc1ccc(-c2c(-c3ccccc3)nc3sc(C(F)(F)F)nn23)cc1
inhibition [3]: 30.6% | Activity (Rattus norvegicus [1]): 29.62% | Activity (Rattus norvegicus [2]): 42.32%

COc1ccc(-c2nc3sc(S(N)(=O)=O)nn3c2-c2ccc(OC)cc2)cc1
inhibition [3]: 28.1% | Activity (Rattus norvegicus [1]): 24.68% | Activity (Rattus norvegicus [2]): 37.05%

CSc1ccc(-c2nc3sc(C(F)(F)F)nn3c2-c2ccccc2)cc1
inhibition [3]: 14.2% | Activity (Rattus norvegicus [1]): 37.64% | Activity (Rattus norvegicus [2]): 54.16%

COc1ccc(-c2c(-c3ccc(F)cc3)nc3sc(S(N)(=O)=O)nn23)cc1
inhibition [3]: 12.9% | Activity (Rattus norvegicus [1]): 43.49% | Activity (Rattus norvegicus [2]): 51.72%

COc1ccc(-c2nc3sc(C(F)(F)F)nn3c2-c2ccc(OC)cc2)cc1
inhibition [3]: 15.5% | Activity (Rattus norvegicus [1]): 38.03% | Activity (Rattus norvegicus [2]): 48.78%

COc1ccc(-c2c(-c3ccc(S(C)(=O)=O)cc3)nc3sc(S(N)(=O)=O)nn23)cc1
pIC50 [4]: < 4.30 | inhibition [3]: 13.3% | Activity (Rattus norvegicus [1]): 54.28% | Activity (Rattus norvegicus [2]): 61.29%

CS(=O)(=O)c1ccc(-c2nc3sc(C(F)(F)F)nn3c2-c2ccccc2)cc1
pIC50 [4]: < 4.30 | inhibition [3]: 8.6% | Activity (Rattus norvegicus [1]): 46.73% | Activity (Rattus norvegicus [2]): 70.09%

COc1ccc(-c2c(-c3ccc(SC)cc3)nc3sc(C(F)(F)F)nn23)cc1
inhibition [3]: 10.5% | Activity (Rattus norvegicus [1]): 42.38% | Activity (Rattus norvegicus [2]): 66.16%
